From PubChem
Only some compounds are listed: those with a hit (about 0.64% of all), similar ones and a draw of the others.
TNAP inh hi DEA – blocks human TNAP under high phosphate acceptor concentration. P05186. purified TNAP, CDP-star luminescence, 1 M DEA. inhibition, % at 20 µM. 200,000 compounds, 0.03% hits;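 active = over 50% inhibition of tissue-nonspecific alkaline phosphatase at 20 µM in the single-dose screen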;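 note: plate controls were DMSO wells for no effect and EDTA-quenched wells as full inhibition for full effect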
TNAP inh noacc – inhibitors of human TNAP without phosphate acceptor. P05186. purified TNAP, CDP-star luminescence, 30 min. inhibition, % at 20 µM. 200,000 compounds, 0.26% hits;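 active = tissue-nonspecific alkaline phosphatase inhibition above about 50% at 20 µM in the single-dose screen, limit read from the data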;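 note: 0% = DMSO negative control and 100% = EDTA positive control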
TNAP act hiacc – increases human TNAP activity under high phosphate acceptor concentration; AID 1136; 200,000 tested, under 10 active; activation factor at 20 µM; P05186; purified TNAP, CDP-star luminescence, 1 M DEA, 30 min; active compounds read high; 0 = EDTA background, 1 = DMSO-only activity;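 active = activation factor at least 2 at 20 µM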
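Test system – human TNAP · Doses – 20 µM single point · Incubation – 30 min, room temperature · Signal – luminescent substrate turnover signal · Read-out basis – activation factor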
PMI activator – increases human mannose-6-phosphate isomerase activity. P34949. purified human PMI, coupled resazurin fluorescence, 20 min; active compounds read high; 1 = vehicle control, 0 substrate-free wells. 190,000 compounds, 0.005% hits. activation factor at 20 µM;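 active = activation factor of 2 or more at 20 µM, relative to plate controls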
Target sequence (P34949 whole entry, looked up): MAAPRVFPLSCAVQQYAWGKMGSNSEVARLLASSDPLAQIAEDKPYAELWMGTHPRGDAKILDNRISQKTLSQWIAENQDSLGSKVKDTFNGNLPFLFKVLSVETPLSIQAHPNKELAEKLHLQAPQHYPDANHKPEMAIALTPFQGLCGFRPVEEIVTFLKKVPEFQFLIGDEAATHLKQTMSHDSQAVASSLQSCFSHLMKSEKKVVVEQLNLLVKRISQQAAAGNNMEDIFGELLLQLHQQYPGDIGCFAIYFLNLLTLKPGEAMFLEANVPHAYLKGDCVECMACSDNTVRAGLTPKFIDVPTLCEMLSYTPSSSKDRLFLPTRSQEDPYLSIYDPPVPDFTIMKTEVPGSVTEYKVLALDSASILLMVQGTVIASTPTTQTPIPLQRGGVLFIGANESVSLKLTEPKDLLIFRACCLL
PMI act hi M6P – increases human PMI activity with near-saturating mannose 6-phosphate; 190,000 compounds, 0.34% hits; activation factor at 20 µM; coupled PMI enzyme assay, resazurin fluorescence, 20 min; active compounds read high; 1 = untreated enzyme, 0 = substrate-free blank;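 active = activation factor of 2 or more at 20 µM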
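Technique: Diaphorase-driven resazurin-to-resorufin fluorescence, excitation 544, emission 590 nm | Assay system: Human PMI in coupled enzyme assay | Times: Enzyme reaction with compound 20 min at room temperature | Medium: HEPES-buffered pH 7.4 with magnesium and detergent | Reagent: Mannose-6-phosphate 1.0 mM (near-saturating) plus 0.22 mM NADP+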
Numbers without * were called inactive.

Results for O=C(CSc1n[nH]c(-c2ccccc2)n1)c1ccccc1 ?
TNAP inh hi DEA: -2; TNAP inh noacc: 56*; TNAP act hiacc: 1; PMI activator: 1; PMI act hi M6P: 1.1

What do the screens show for `O=C(Nc1ccccc1)N1CCCc2ccccc21`?
TNAP inh hi DEA: 0; TNAP inh noacc: 2; TNAP act hiacc: 1; PMI activator: 1; PMI act hi M6P: 1

What do the screens show for `Cc1ccc(S(=O)(=O)N=Nc2c(O)[nH]c3ccccc23)cc1`?
TNAP inh hi DEA: -6; TNAP inh noacc: -8; TNAP act hiacc: 1.1; PMI activator: 2.2*; PMI act hi M6P: 2.4*

Results for S=C1NC2(CCCCC2)NN1c1ccccc1 ?
TNAP inh hi DEA: -4; TNAP inh noacc: -10; TNAP act hiacc: 1; PMI activator: 1.8; PMI act hi M6P: 2.9*

Results for COc1cccc(C2C=C(Nc3ccccc3)C(=O)N2c2ccccc2)c1 (configuration not stated) ?
TNAP inh hi DEA: -6; TNAP inh noacc: -2; TNAP act hiacc: 1.1; PMI activator: 1.7; PMI act hi M6P: 2.2*

Results for COc1cccc2c(SCC(=O)N/N=C/c3ccc(O)c(O)c3)cc(C)nc12 ?
TNAP inh hi DEA: 11; TNAP inh noacc: 72*; TNAP act hiacc: 0.9; PMI activator: 0.6; PMI act hi M6P: 1

What do the screens show for `c1ccc(-c2nc(CSc3n[nH]c(-c4cccs4)n3)cs2)cc1`?
TNAP inh hi DEA: -5; TNAP inh noacc: 60*; TNAP act hiacc: 1.1; PMI activator: 1; PMI act hi M6P: 1.1

What do the screens show for `CCC(C(=O)O)n1nc(-c2ccccc2)c2cc(Cl)ccc21` (configuration not stated)?
TNAP inh hi DEA: -3; TNAP inh noacc: -6; TNAP act hiacc: 1; PMI activator: 1.1; PMI act hi M6P: 1

Results for COC(=O)/C(=N/Nc1ccccc1C)N1CCCc2ccccc21 ?
TNAP inh hi DEA: 0; TNAP inh noacc: -14; TNAP act hiacc: 1; PMI activator: 1.5; PMI act hi M6P: 2*

What do the screens show for `Cc1nn(-c2ccccc2)c(C)c1/C=C/C(=O)OCC(=O)Nc1ncc(C(F)(F)F)cc1Cl`?
TNAP inh hi DEA: -3; TNAP inh noacc: -6; TNAP act hiacc: 1; PMI activator: 1; PMI act hi M6P: 1

Results for CCCCSc1nc(C)[nH]c1[N+](=O)[O-] ?
TNAP inh hi DEA: -2; TNAP inh noacc: -11; TNAP act hiacc: 1; PMI activator: 1.7; PMI act hi M6P: 2*

Results for NC(=O)C1CCN(C(=O)CN2CCCc3ccccc32)CC1 ?
TNAP inh hi DEA: -3; TNAP inh noacc: -6; TNAP act hiacc: 1; PMI activator: 1.5; PMI act hi M6P: 2*

Results for O=C(Nc1cccc([N+](=O)[O-])c1)c1ccc(N2CCCC2=O)cc1 ?
TNAP inh hi DEA: -5; TNAP inh noacc: -10; TNAP act hiacc: 1; PMI activator: 1; PMI act hi M6P: 1

What do the screens show for `CCOC(=O)c1cc(NC(=O)Nc2nc3ccccc3s2)c(C)nc1C`?
TNAP inh hi DEA: 3; TNAP inh noacc: 58*; TNAP act hiacc: 1; PMI activator: 0.9; PMI act hi M6P: 1

Results for CCOc1ccc(C(c2c(C)[nH][nH]c2=O)c2c(C)[nH][nH]c2=O)cc1OC ?
TNAP inh hi DEA: 65*; TNAP inh noacc: 47; TNAP act hiacc: 0.4; PMI activator: 0.7; PMI act hi M6P: 0.6

What do the screens show for `Nc1nc(-c2ccc(Cl)cc2)nn1C(=O)c1cccnc1`?
TNAP inh hi DEA: -2; TNAP inh noacc: 58*; TNAP act hiacc: 1; PMI activator: 0.9; PMI act hi M6P: 0.9

Results for N#Cc1c(-c2ccccc2Cl)cc(-c2ccccc2)[nH]c1=S ?
TNAP inh hi DEA: -3; TNAP inh noacc: 7; TNAP act hiacc: 1; PMI activator: 1.6; PMI act hi M6P: 2.5*

Results for CC(C)(C)N/N=C/c1c(O)n(-c2ccc(Cl)cn2)c(=O)c2ccccc12 ?
TNAP inh hi DEA: 0; TNAP inh noacc: 5; TNAP act hiacc: 1; PMI activator: 1.9; PMI act hi M6P: 2.5*

What do the screens show for `CCOC(=O)c1cc(-c2cccc([N+](=O)[O-])c2)n[nH]1`?
TNAP inh hi DEA: -2; TNAP inh noacc: 62*; TNAP act hiacc: 1; PMI activator: 0.9; PMI act hi M6P: 0.9

How did CCOC(=O)CCCSc1nnc(CCCCCN2C(=O)c3cccc4cccc(c34)C2=O)o1 do in these assays?
TNAP inh hi DEA: 0; TNAP inh noacc: 2; TNAP act hiacc: 1; PMI activator: 0.8; PMI act hi M6P: 0.9

How did Cc1ccc(C)c(S(=O)(=O)NCc2ccc(C(=O)NCc3ccccn3)cc2)c1 do in these assays?
TNAP inh hi DEA: 1; TNAP inh noacc: -6; TNAP act hiacc: 1; PMI activator: 0.9; PMI act hi M6P: 1

Results for COc1cc(/C=C/C(=O)O)cc(S(=O)(=O)Nc2ccc3c(c2)OCO3)c1OC ?
TNAP inh hi DEA: -6; TNAP inh noacc: -14; TNAP act hiacc: 1.1; PMI activator: 1; PMI act hi M6P: 0.8

What do the screens show for `O=C1Nc2ccccc2N(O)N1c1cc(-c2ccc(Cl)cc2)[nH]n1`?
TNAP inh hi DEA: -2; TNAP inh noacc: 63*; TNAP act hiacc: 1; PMI activator: 1; PMI act hi M6P: 0.9

How did Nn1c(-c2ccccc2Cl)nnc1-c1ccccc1Cl do in these assays?
TNAP inh hi DEA: -1; TNAP inh noacc: 3; TNAP act hiacc: 1; PMI activator: 1.7; PMI act hi M6P: 2.2*

How did N#CCCN/N=C(\Cc1nc2ccccc2[nH]1)c1ccccc1 do in these assays?
TNAP inh hi DEA: 0; TNAP inh noacc: -5; TNAP act hiacc: 1; PMI activator: 1; PMI act hi M6P: 1

What do the screens show for `CCc1nnc(NCC(=O)N2CCc3ccccc32)s1`?
TNAP inh hi DEA: 2; TNAP inh noacc: -8; TNAP act hiacc: 1; PMI activator: 1.1; PMI act hi M6P: 2.2*

Results for Cc1[nH]c2ccccc2c1/C=N/NC(=O)c1cc(-c2cccs2)[nH]n1 ?
TNAP inh hi DEA: 13; TNAP inh noacc: 81*; TNAP act hiacc: 0.9; PMI activator: 0.9; PMI act hi M6P: 0.9

Results for COc1ccc(C(CC(=O)Nc2cc([N+](=O)[O-])ccc2OC)c2ccccc2)cc1 (configuration not stated) ?
TNAP inh hi DEA: 3; TNAP inh noacc: -4; TNAP act hiacc: 1; PMI activator: 0.9; PMI act hi M6P: 0.5

What do the screens show for `O=C(Nc1cc(C(=O)N2CCOCC2)ccc1N1CCCC1)c1cccs1`?
TNAP inh hi DEA: -3; TNAP inh noacc: -11; TNAP act hiacc: 1; PMI activator: 1.7; PMI act hi M6P: 2.1*

How did O=C1Nc2cc(S(=O)(=O)N3CCCC3)ccc2N2CCCC12 (configuration not stated) do in these assays?
TNAP inh hi DEA: -5; TNAP inh noacc: -24; TNAP act hiacc: 1.1; PMI activator: 1.3; PMI act hi M6P: 2*

What do the screens show for `COc1ccc(NC(=O)c2cn(CCC#N)nc2-c2cc3ccccc3o2)cc1`?
TNAP inh hi DEA: 0; TNAP inh noacc: 5; TNAP act hiacc: 1; PMI activator: 1; PMI act hi M6P: 0.9
